Measured values collected from several papers.
Cell line: SW-620

| Structure (SMILES) | read-out | technique | concentration | time | notes | endpoint | result |
| --- | --- | --- | --- | --- | --- | --- | --- |
| CC(=O)Nc1cccc(-n2c(=O)n(C3CC3)c(=O)c3c(Nc4ccc(I)cc4F)n(C)c(=O)c(C)c32)c1 | cell growth or viability | resazurin | 780 pM | 72 h | – | viability | 71.7% |
| O=C(/C=C/c1ccc2ncn(Cc3ccccc3)c(=O)c2c1)NO | cell growth or viability | SRB | – | 48 h | – | IC50 | 1.52 µM |
| COc1ccc(C(=O)/C=C/c2ccccc2Br)cc1S(N)(=O)=O | cell growth or viability | SRB | 10 µM | – | – | inhibition | 146% |
| O=C(/C=C/c1ccc2ncn(Cc3ccc(Cl)cc3)c(=O)c2c1)NO | cell growth or viability | SRB | – | 48 h | – | IC50 | 2.57 µM |
| COc1ccc(C(=O)/C=C/c2ccc3ccccc3c2)cc1S(N)(=O)=O | cell growth or viability | SRB | – | 48 h | – | GI50 | 1.8 µM |
| CC[C@H](C)C(=O)O[C@H]1C[C@@H](C)C=C2C=C[C@H](C)[C@H](CC[C@@H]3C[C@@H](O)CC(=O)O3)[C@H]21 | cell growth or viability | SRB | – | 72 h | – | IC50 | 0.03 µg/mL |
| COc1cccc(Oc2ccccc2NC(=O)CNC(=O)c2cccc3ccccc23)c1 | cell growth or viability | SRB | – | 48 h | – | GI50 | 0.166 µM |
| COc1ccc(C(=O)/C=C/c2cccc(Cl)c2Cl)cc1S(N)(=O)=O | cell growth or viability | SRB | – | 48 h | – | GI50 | 1.6 µM |
| Cc1cc(C)n(C(=S)[S][Au][PH](CCCCCC[PH]([Au][S]C(=S)n2nc(C)cc2C)(c2ccccc2)c2ccccc2)(c2ccccc2)c2ccccc2)n1 | cell growth or viability | – | – | – | – | GI50 | 1.26 µM |
| CC(C)C[C@H](NC(=O)[C@H](Cc1ccccc1)NC(=O)c1cnccn1)B(O)O | cell growth or viability | ATP luminescence | – | – | – | IC50 | 0.009 µM |
| O=C(/C=C/c1ccc2c(=O)n(Cc3ccccc3F)cnc2c1)NO | cell growth or viability | SRB | – | 48 h | – | IC50 | 1.77 µM |
| COc1ccc(C(=O)/C=C/c2c(F)cccc2Cl)cc1S(N)(=O)=O | cell growth or viability | SRB | – | 48 h | – | GI50 | 3.6 µM |
| O=C(/C=C/c1ccc2c(=O)n(Cc3ccc(Cl)cc3)cnc2c1)NO | cell growth or viability | SRB | – | 48 h | – | IC50 | 0.671 µM |
| CC[C@H](C)C(=O)O[C@H]1CCC=C2C=C[C@H](C)[C@H](CC[C@@H]3C[C@@H](O)CC(=O)O3)[C@H]21 | cell growth or viability | SRB | – | 72 h | – | IC50 | 0.48 µg/mL |
| O=C(/C=C/c1ccc2c(=O)n(Cc3ccc(F)cc3)cnc2c1)NO | cell growth or viability | SRB | – | 48 h | – | IC50 | 1.03 µM |
| Cn1cc(-c2ccc(-c3cncc(Cl)c3N3CCC4(CCNC4=O)CC3)cc2)cn1 | colony formation | – | – | 14 days | 3D culture | GI50 | 0.14 µM |
